Key:
[1] = system: MV4;11; experiment: Cell growth inhibition, CellTiter-Glo; assay type: cell-based, human
[2] = system: MOLM-13; experiment: Cell growth inhibition, CellTiter-Glo; assay type: cell-based
[3] = system: HOXA9 mRNA in MV4;11 cells; experiment: qRT-PCR gene expression in MV4; assay type: cell-based, human; details: 24h of treatment
Procedure, shortened: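 Total RNA from in vitro-grown cells isolated with RNeasy. cDNA made with a High-Capacity reverse transcription kit. TaqMan gene expression assays with gene-specific primers amplified HOXA9, MEIS1, ITGAM, GAPDH and HPRT1. Relative transcript levels calculated by the comparative Ct method.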

[4] = system: MV4;11 subcutaneous tumors; experiment: MV4; assay type: in vivo, mice; details: 100 mg/kg daily for 26 days, oral gavage; 157 mm^3 at the beginning of the treatment
Procedure, shortened: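 Female C.B-17 SCID mice (5–6 weeks) implanted sc in the right flank with 5×10^6 MV4;11 cells in 1:1 Matrigel. Randomized once tumors reached the target volume. Dosed once daily by oral gavage at 10 ml/kg; vehicle 0.5% MC (400cP) + 0.2% Tween 80 (w/w). Body weight recorded daily. Calipers three times weekly; volume = 0.5×W×W×L; mean ± SEM. Regrowth followed to day 45 after treatment start.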

## COC(=O)N[C@H]1CCC[C@@H]1[C@](CN1CCC1)(c1cccc(F)c1)C1CCN(CC2(OC)CN(c3ccc(S(=O)(=O)C4CN(C(=O)/C=C/CN(C)C)C4)cc3)C2)CC1 [Compound 19, Methyl ((1S,2R)-2-(2-(azetidin-1-yl)-1-(1-((1-(4-((1-((E)-4-(dimethylamino)but-2-enoyl)-azetidin-3-yl)sulfonyl)phenyl)-3-methoxyazetidin-3-yl)methyl)piperidin-4-yl)-1-(3-fluorophenyl)ethyl)cyclopentyl)carbamate]
[1]; MV4;11, ratio of IC50
  Fold more potent than compound 17 in inhibiting proliferation: 72 fold
[2]; MOLM-13, ratio of IC50
  Fold more potent than compound 17 in inhibiting proliferation: 9 fold

## C=CC(=O)N1CC(S(=O)(=O)c2ccc(N3CC(CN4CCC([C@@](CN5CCC5)(c5cccc(F)c5)[C@H]5CCC[C@@H]5NC(=O)OC)CC4)(OC)C3)cc2)C1 [Compound 20, Methyl ((1S,2R)-2-(1-(1-((1-(4-((1-acryloylazetidin-3-yl)sulfonyl)phenyl)-3-methoxyazetidin-3-yl)methyl)piperidin-4-yl)-2-(azetidin-1-yl)-1-(3-fluorophenyl)ethyl)cyclopentyl)carbamate]
[1]; MV4;11, ratio of IC50
  Fold less potent than compound 19 in inhibiting growth: 49 fold
[2]; MOLM-13, ratio of IC50
  Fold less potent than compound 19 in inhibiting growth: 8 fold

## C=CC(=O)N1CCC[C@H](S(=O)(=O)c2ccc(N3CC(CN4CCC([C@@](CN5CCC5)(c5cccc(F)c5)[C@H]5CCC[C@@H]5NC(=O)OC)CC4)(OC)C3)cc2)C1 [Compound 22, Methyl ((1S,2R)-2-(1-(1-((1-(4-(((S)-1-acryloylpiperidin-3-yl)sulfonyl)phenyl)-3-methoxy-azetidin-3-yl)methyl)piperidin-4-yl)-2-(azetidin-1-yl)-1-(3-fluorophenyl)ethyl)-cyclopentyl)carbamate]
[1]; MV4;11
  Times more potent than compound 21: 2 times
[2]; MOLM-13
  Times more potent than compound 21: 2 times

## C=CC(=O)N1CCC[C@@H](S(=O)(=O)c2ccc(N3CC(CN4CCC([C@@](CN5CCC5)(c5cccc(F)c5)[C@H]5CCC[C@@H]5NC(=O)OC)CC4)(OC)C3)cc2)C1 [Compound 23, Methyl ((1S,2R)-2-(1-(1-((1-(4-(((R)-1-acryloylpiperidin-3-yl)sulfonyl)phenyl)-3-methoxy-azetidin-3-yl)methyl)piperidin-4-yl)-2-(azetidin-1-yl)-1-(3-fluorophenyl)ethyl)cyclopentyl)-carbamate]
[1]; MV4;11
  Times more potent than compound 21: 2 times
[2]; MOLM-13
  Times more potent than compound 21: 2 times

## C=CC(=O)N1C[C@@H]2C[C@H]1CN2S(=O)(=O)c1ccc(N2CC(CN3CCC([C@@](CN4CCC4)(c4cccc(F)c4)[C@H]4CCC[C@@H]4NC(=O)OC)CC3)(OC)C2)cc1 [Compound 24, Methyl ((1S,2R)-2-(1-(1-((1-(4-(((1S,4S)-5-acryloyl-2,5-diazabicyclo[2.2.1]heptan-2-yl)-sulfonyl)phenyl)-3-methoxyazetidin-3-yl)methyl)piperidin-4-yl)-2-(azetidin-1-yl)-1-(3-fluoro-phenyl)ethyl)cyclopentyl)carbamate]
[3]
  Concentration as low as which HOXA9 gene expression is effectively modulated: 10 nM
[4]
  Average tumor volume on day 26 of the treatment: 106 mm^3
[1]; MV4;11
  Fold more potent than compound 20: 8–10 fold
[1]; MV4;11, ratio of IC50
  Fold more potent than stereoisomer compound 25: 40 fold
[2]; MOLM-13
  Fold more potent than compound 20: 8–10 fold
[2]; MOLM-13, ratio of IC50
  Fold more potent than stereoisomer compound 25: 9 fold

## CCC(=O)N1C[C@@H]2C[C@H]1CN2S(=O)(=O)c1ccc(N2CC(CN3CCC([C@@](CN4CCC4)(c4cccc(F)c4)[C@H]4CCC[C@@H]4NC(=O)OC)CC3)(OC)C2)cc1 [Compound 26, Methyl ((1S,2R)-2-(2-(azetidin-1-yl)-1-(3-fluorophenyl)-1-(1-((3-methoxy-1-(4-(((1S,4S)-5-propionyl-2,5-diazabicyclo[2.2.1]heptan-2-yl)sulfonyl)phenyl)azetidin-3-yl)methyl)piperidin-4-yl)ethyl)cyclopentyl)carbamate]
[1]; MV4;11
  Times less potent than 24 in inhibition of cell growth: > 10 times
[2]; MOLM-13
  Times less potent than 24 in inhibition of cell growth: > 10 times
